The source of these data is PubChem BioAssay.

The source made the active and inactive calls.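 The calls were made as follows, unless noted: active = fluorescence slope after compound addition differing from the mean of all tested samples at 99.7% confidence, mostly higher but some lower; inactive = the rest.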

Experiment [1] can be described thus: inhibitors of TNFa-induced NFkB p65 translocation, primary screen, imaging, HUVEC, MLSMR starter and 10KST1 sets (AID 438;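 active = inhibition above 20% together with a positive visual image hit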;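 also: compound added about 3h40 before a 20 min TNFalpha stimulation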;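 as to inhibition: signal is the nuclear over cytoplasmic p65 intensity ratio per well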). Conditions: HUVEC TNFa-induced p65 nuclear translocation; cell count: measured here: nuclei count (cytotoxicity indicator), at 2.08 µM; inhibition: at 2 µM, stronger effect = higher value, 0% TNFa-plus-vehicle, 100% no-TNFa wells.
The nature of experiment [2]: inhibitors of mutant huntingtin aggregation, primary screen, imaging, exon1htt(103Q)mCFP cells, high-content imaging (AID 483;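 active = visual image review flags a hit and inhibition of aggregation exceeds 20%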;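 also: compound exposure lasted 3 days before fixation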;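 as to nuclei count: percent of the per-plate median nuclei count of sample wells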). The conditions noted are these: exon1htt(103Q)mCFP cell line, aggregate imaging, at 2 µM; inhibition of aggregation: stronger effect = higher value; nuclei count: measured here: cell count, toxicity.
Experiment [3] can be described thus: inhibitors of E-selectin induction by TNFa, primary screen, imaging, HUVEC, immunofluorescence, MLSMR starter and 10KST1 sets (AID 487;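 active = visually confirmed hit in the image check and inhibition above 20%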;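 as to inhibition: signal is fraction of cell area covered by stained E-selectin grains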;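 as to nuclei count: 100% = median nuclei count of all wells on the same plate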). Conditions: HUVEC TNFalpha-induced E-selectin immunofluorescence imaging, at 2 µM; inhibition: stronger effect = higher value; nuclei count: measured here: cell number, toxicity.
Experiment [4] concerns the target Voltage-gated potassium channel subunit beta-2 (Rattus norvegicus) (UniProt P62483). The experiment is described as follows: KvBeta enzyme negative modulators, primary screen, biochemical, NADPH fluorescence (AID 622;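 active = fluorescence slope higher than the sample average by over 3 SD, cut at about -0.22 in these data, passing the limit was not always enough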;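 also: slope of raw intensity against log time taken from 70 to 1610 s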). Conditions: recombinant KvBeta, 4-cyanobenzaldehyde reduction, at 10 µM, stronger effect = higher value.
The target is the same in experiment [5]. Put plainly: KvBeta positive modulators, primary screen, biochemical, NADPH fluorescence (AID 623;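 active = NADPH fluorescence slope more negative than the mean of all samples by about 3 SD, 99.7% confidence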;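 also: fluorescence intensity change per second fitted from 20 to 320 s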). The conditions noted are these: Recombinant KvBeta, NADPH fluorescence decrease slope, 10 min; at 10 µM; stronger effect = lower value.
In experiment [6] the target is Muscarinic acetylcholine receptor M4 (Homo sapiens) (UniProt P08173). The experiment is described as follows: compounds altering M4/GIRK thallium flux, either direction, primary screen, M4 allosteric agonist project, cell-based, HEK293 M4/GIRK, BTC-AM (AID 625).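 Also: thallium influx through GIRK channels coupled to M4 in HEK293 cells with BTC-AM dye.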 Conditions: at 10 µM, actives lie on both sides. The method, boiled down: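 Assay system: HEK293 cells with M4 receptor and GIRK channels / Controls: carbachol and DMSO controls / Schedule: 1 h dye loading, 2 min kinetic read / Technique: kinetic fluorescence with BTC-AM dye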
Sequence of Muscarinic acetylcholine receptor M4 (Homo sapiens) (P08173 whole entry, looked up): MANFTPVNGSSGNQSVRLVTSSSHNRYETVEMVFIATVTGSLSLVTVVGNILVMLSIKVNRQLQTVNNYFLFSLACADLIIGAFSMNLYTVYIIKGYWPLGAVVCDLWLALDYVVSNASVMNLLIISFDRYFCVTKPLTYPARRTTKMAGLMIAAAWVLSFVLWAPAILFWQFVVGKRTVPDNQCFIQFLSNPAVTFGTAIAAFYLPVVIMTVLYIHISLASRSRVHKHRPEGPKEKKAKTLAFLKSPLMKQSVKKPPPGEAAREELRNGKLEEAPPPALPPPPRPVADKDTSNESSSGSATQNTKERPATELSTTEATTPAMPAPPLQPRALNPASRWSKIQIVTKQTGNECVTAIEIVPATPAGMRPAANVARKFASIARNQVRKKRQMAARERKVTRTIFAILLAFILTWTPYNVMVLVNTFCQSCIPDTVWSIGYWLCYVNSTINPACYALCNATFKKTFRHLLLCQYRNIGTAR

A short description of experiment [7]: inhibitors of Sendai virus-induced IRF3 signaling, primary screen, TLR/RLR signaling modifier project, cell-based, Sendai virus stimulus, luciferase, 10K MLSCN set (AID 602276;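 active = inhibition at or above 50% at 10 µM; inactive = inhibition below 50%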;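 also: firefly luciferase from ISG56 promoter only with Renilla not read in this screen; 0% = Sendai virus plus DMSO and 100% = medium plus DMSO without virus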). Conditions: HEK293 RL24 IRF3 luciferase reporter, at 10 µM, stronger effect = higher value. Background: In a reporter assay the amount or activity of a reporter protein is the signal.
Experiment [8] in a line: inhibitors of poly I:C-induced TLR3 signaling, primary screen, cell-based, poly I:C stimulus, luciferase, 10K MLSCN set (AID 602277;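 active = inhibition of the reporter signal at or above 50%; inactive = inhibition below 50%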). The conditions noted are these: HEK293-TLR3 RL24 IRF3 luciferase reporter, at 10 µM, stronger effect = higher value.

Sequence of Voltage-gated potassium channel subunit beta-2 (Rattus norvegicus) (P62483 whole entry, looked up): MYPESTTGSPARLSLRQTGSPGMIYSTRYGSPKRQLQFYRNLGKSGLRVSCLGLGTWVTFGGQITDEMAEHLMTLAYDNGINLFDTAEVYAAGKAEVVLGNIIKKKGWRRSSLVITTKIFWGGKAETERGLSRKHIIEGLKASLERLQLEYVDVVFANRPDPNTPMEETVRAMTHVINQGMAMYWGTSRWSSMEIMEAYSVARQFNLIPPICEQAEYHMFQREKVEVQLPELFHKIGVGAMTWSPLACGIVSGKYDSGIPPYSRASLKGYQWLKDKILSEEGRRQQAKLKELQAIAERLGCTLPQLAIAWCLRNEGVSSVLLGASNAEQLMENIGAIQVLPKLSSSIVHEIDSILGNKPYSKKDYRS

Regarding `Cc1cccc(-n2ncc3c(NCc4ccccn4)ncnc32)c1`, in experiment [1], the cell count is 351. The inhibition (in general, the drop in the measured response relative to a control, in per cent) in experiment [1] was -16.8% (inactive); in experiment [3], 0.4% (inactive); in experiment [7], -33.2% (inactive); in experiment [8], -129% (inactive). Moreover, the inhibition of aggregation in experiment [2] was 4.2% (inactive). Moreover, the nuclei count was 101% in experiment [2] and 122% in experiment [3]. In addition, the figures for the fluorescence slope in experiment [4] and in experiment [6] were -0.592 (inactive) and 0.00598 (inactive), respectively. The NADPH fluorescence slope in experiment [5] is -4.2e-05 (inactive).
Regarding `Cc1nc2ccccn2c1C(=O)NCCCN1CCOCC1`, in experiment [1], the cell count came out at 521. Moreover, the inhibition in experiment [1] was -7.5% (inactive); in experiment [3] it was 11.8% (inactive); in experiment [7], 4.89% (inactive); in experiment [8], 12.3% (inactive). In addition, the inhibition of aggregation in experiment [2] is 3% (inactive). The nuclei count in experiment [2] and in experiment [3] was 102% each time. For the same compound, the fluorescence slope in experiment [4] was -0.461 (inactive); in experiment [6], 0.0064 (inactive). For the same compound, the NADPH fluorescence slope in experiment [5] is 0.000108 (inactive).
Regarding `COC(=O)c1ccc(CNC(=O)COc2ccccc2Br)o1`, in experiment [1], the cell count is 712. The inhibition in experiment [1] was -13.6% (inactive); in experiment [3], 0.2% (inactive); in experiment [7] it was 5.53% (inactive); in experiment [8], 1.32% (inactive). In addition, the inhibition of aggregation in experiment [2] was -7.2% (inactive). For the same compound, the values for the nuclei count in experiment [2] and in experiment [3] were 110% and 81.7%, respectively. Besides, the fluorescence slope in experiment [4] is -0.556 (inactive); in experiment [6], 0.00463 (inactive). For the same compound, the NADPH fluorescence slope in experiment [5] was -8.6e-06 (inactive).
For the compound `Cc1cc(Cl)c(S(=O)(=O)N2CCN(c3ccc(F)cc3)CC2)cc1OCC(N)=O`, the cell count in experiment [1] is 373. The inhibition in experiment [1] was -9% (inactive); in experiment [3], -37.6% (inactive); in experiment [7], 19.6% (inactive); in experiment [8] it was 9.49% (inactive). The inhibition of aggregation in experiment [2] is 0.5% (inactive). Besides, the nuclei count in experiment [2] came out at 97.1%; in experiment [3], 96.1%. For the same compound, the fluorescence slope is -0.587 (inactive) in experiment [4] and 0.0038 (inactive) in experiment [6]. In experiment [5], the NADPH fluorescence slope is -9.2e-05 (inactive).
Consider `CS(=O)(=O)N1CCN(C(=O)c2ccc(-c3ccccc3)cc2)CC1`, for which, in experiment [1], the cell count was 481. Besides, the inhibition in experiment [1] was 4% (inactive); in experiment [3], -287% (inactive); in experiment [7] it was 18.4% (inactive); in experiment [8], 22.5% (inactive). Further, in experiment [2], the inhibition of aggregation was -11% (inactive). For the same compound, the figures for the nuclei count in experiment [2] and in experiment [3] were 108% and 128%, respectively. The fluorescence slope was -0.541 (inactive) in experiment [4] and 0.00648 (inactive) in experiment [6]. In addition, the NADPH fluorescence slope in experiment [5] is -5.8e-05 (inactive).
Turning to `Cc1nn(-c2ccc(F)cc2)c(C)c1NS(=O)(=O)c1ccc(Cl)cc1`, in experiment [1], the cell count amounted to 307. For the same compound, the inhibition in experiment [1] is 4.2% (inactive); in experiment [3], -56% (inactive); in experiment [7], 13.3% (inactive); in experiment [8] it was 18.8% (inactive). Besides, the inhibition of aggregation in experiment [2] is 17.1% (inactive). Further, the nuclei count in experiment [2] worked out at 89.1%; in experiment [3] it was 98.7%. Besides, the fluorescence slope was -0.382 (inactive) in experiment [4] and 0.00631 (inactive) in experiment [6]. For the same compound, in experiment [5], the NADPH fluorescence slope was -4.6e-05 (inactive).
On to `Cc1ccc(OCC(O)Cn2c(=N)n(CCN3CCCCC3)c3ccccc32)cc1` (centres undefined), for which the cell count in experiment [1] worked out at 277. The inhibition in experiment [1] was 4.5% (inactive); in experiment [3], -6.5% (inactive); in experiment [7], -33.6% (inactive); in experiment [8], 62.2% (active). Moreover, the inhibition of aggregation in experiment [2] is 2.3% (inactive). For the same compound, the results for the nuclei count in experiment [2] and in experiment [3] were 63.4% and 96.8%, respectively. Further, the figures for the fluorescence slope in experiment [4] and in experiment [6] were -0.381 (inactive) and 0.00474 (inactive), respectively. In addition, in experiment [5], the NADPH fluorescence slope is -4.1e-05 (inactive).
`CC(C)(C)OC(=O)NC(CCNC=C1C(=O)OC(C)(C)OC1=O)C(=O)O` (centres undefined): the cell count in experiment [1] came out at 255. The inhibition in experiment [1] is 7.2% (inactive); in experiment [3], -87% (inactive); in experiment [7], 5.28% (inactive); in experiment [8], 0.81% (inactive). Further, in experiment [2], the inhibition of aggregation was 12.3% (inactive). For the same compound, the nuclei count in experiment [2] stood at 106%; in experiment [3] it was 103%. Also, the fluorescence slope is -0.299 (inactive) in experiment [4] and 0.00613 (inactive) in experiment [6]. Further, in experiment [5], the NADPH fluorescence slope is -5.2e-05 (inactive).
In the case of `CN1CCN(S(=O)(=O)c2ccc(Sc3nnc(-c4cccs4)n3-c3ccccc3)nc2)CC1`, the cell count in experiment [1] stood at 603. In addition, the inhibition in experiment [1] was -11% (inactive); in experiment [3], -140% (inactive); in experiment [7], 1.81% (inactive); in experiment [8], 4.54% (inactive). Moreover, the inhibition of aggregation in experiment [2] was -9% (inactive). In addition, the nuclei count came to 104% in experiment [2] and 142% in experiment [3]. The fluorescence slope is -0.245 (inactive) in experiment [4] and 0.00549 (inactive) in experiment [6]. Moreover, the NADPH fluorescence slope in experiment [5] is -2e-05 (inactive).
Turning to `Nc1nnc(-c2cc3ccccc3oc2=O)s1`, the cell count in experiment [1] turned out to be 723. For the same compound, the inhibition in experiment [1] is -6.8% (inactive); in experiment [3], -72.3% (inactive); in experiment [7] it was -3.81% (inactive); in experiment [8], -27.9% (inactive). In addition, the inhibition of aggregation in experiment [2] is 2.5% (inactive). Moreover, the nuclei count in experiment [2] is 94%; in experiment [3], 123%. Further, the fluorescence slope in experiment [4] is -0.0269 (inactive); in experiment [6] it was 0.0038 (inactive). Also, the NADPH fluorescence slope in experiment [5] was -7.7e-06 (inactive).
As for `CC(c1ccco1)N(C(=O)c1ccc(S(=O)(=O)N2CCCCC2)cc1)c1ccccn1` (centres undefined), in experiment [1], the cell count turned out to be 265. Moreover, the inhibition in experiment [1] is 18.1% (inactive); in experiment [3], -32.7% (inactive); in experiment [7] it was 6.94% (inactive); in experiment [8], 8.51% (inactive). In addition, the inhibition of aggregation in experiment [2] is 13.8% (inactive). In addition, the values for the nuclei count in experiment [2] and in experiment [3] were 109% and 105%, respectively. The fluorescence slope in experiment [4] was -0.506 (inactive); in experiment [6] it was 0.0101 (inactive). In experiment [5], the NADPH fluorescence slope was -0.000211 (active).
For `CCC(C)NC(=O)c1cc(-c2ccc(OC)cc2)on1` (centres undefined), the cell count in experiment [1] was 689. Moreover, the inhibition was -15.5% (inactive) in experiment [1], 13.2% (inactive) in experiment [3], -45.5% (inactive) in experiment [7] and -170% (inactive) in experiment [8]. In addition, the inhibition of aggregation in experiment [2] is 1.3% (inactive). The values for the nuclei count in experiment [2] and in experiment [3] were 101% and 108%, respectively. Also, the figures for the fluorescence slope in experiment [4] and in experiment [6] were -0.286 (inactive) and 0.00668 (inactive), respectively. For the same compound, the NADPH fluorescence slope in experiment [5] was -1.4e-05 (inactive).
For `Cc1cc(NC(=O)CS(=O)(=O)c2cn(Cc3cccc(F)c3)c3ccccc23)no1`, in experiment [1], the cell count stood at 815. For the same compound, the inhibition in experiment [1] is -6.6% (inactive); in experiment [3] it was -94.1% (inactive); in experiment [7], 11.5% (inactive); in experiment [8], 0.399% (inactive). Further, the inhibition of aggregation in experiment [2] was 6.9% (inactive). Further, the nuclei count in experiment [2] turned out to be 116%; in experiment [3], 107%. The results for the fluorescence slope in experiment [4] and in experiment [6] were -0.262 (inactive) and 0.00574 (inactive), respectively. Moreover, the NADPH fluorescence slope in experiment [5] was -2.4e-05 (inactive).
`COc1ccc(OC)c(C(=O)c2nc3c(n2O)CCCCC3)c1`: in experiment [1], the cell count is 332. Besides, the inhibition in experiment [1] is -1.1% (inactive); in experiment [3], -55% (inactive); in experiment [7], 5.91% (inactive); in experiment [8], 7.03% (inactive). Further, the inhibition of aggregation in experiment [2] was -40.7% (inactive). In addition, the nuclei count turned out to be 114% in experiment [2] and 103% in experiment [3]. For the same compound, the fluorescence slope in experiment [4] was -0.567 (inactive); in experiment [6], 0.00381 (inactive). For the same compound, in experiment [5], the NADPH fluorescence slope is -6.5e-05 (inactive).
